NS3 helicase inh – inhibitors of Hepatitis C virus NS3 helicase. hit rate 0.56% among 290,000. NS3 helicase DNA unwinding, Cy5 molecular beacon fluorescence. inhibition, % at 10.9 µM;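 active = inhibition above the mean of all tested compounds plus 3 SD, set per campaign, cut at about 35% in these data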
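System: NS3 helicase fragment of HCV / Schedule: 1 h at 25 °C / Control set: DMSO alone as 0% and 110 µM thioflavine S as 100% / Reagent: Cy5/quencher beacon DNA duplex and ATP to start / Technique: Cy5 fluorescence / Replication: singlicate / Evaluation: % inhibition of end-to-start signal ratio versus controls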
MEKK2wt PB1 HTS – raises or lowers MEK5 binding to wildtype human MEKK2 PB1 domain; Q9Y2U5; bead flow cytometry, Alexa488-MEK5 binding to MEKK2 WT; actives lie on both sides; AID 1531; hit rate 1.1% among 290,000; binding response (% of control), % at 10 µM; in the data active = binding response below about 67% or above about 130%
T cruzi repl – T. cruzi replication inhibition | T. cruzi beta-gal in NIH3T3, luminescence, 90 h | inhibition, % (test concentration not listed) | hit rate 1.4% among 300,000 | AID 1885;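 active = mean inhibition across valid replicates above about 55%, limit read from the data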;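 also: signal also drops with host cell toxicity which is not excluded here; higher percent means less beta-gal luminescence so fewer parasites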
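Assay system: NIH/3T3 fibroblasts plus reporter T. cruzi. Amount: NIH/3T3 cells, 5,000 per well. Buffer or medium: DMEM, 2% fetal bovine serum. Doses: compound pinned at 50 nL/well, DMSO. Schedule: ≥90 h infection period, 3 h prior cell attachment. Signal: luminescent β-galactosidase signal after 60 min lysis. Read-out: parasite load inhibition, %.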
MEKK3 PB1 HTS – modulators (inhibitors or enhancers) of MEK5 binding to human MEKK3 PB1 domain; AID 1529; hit rate 1.4% among 290,000; binding response (% of control), % at 10 µM; bead-based flow cytometry, Alexa488-MEK5 binding to MEKK3; actives lie on both sides; 0 = blocked by unlabeled MEK5, 100 = vehicle;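 active = binding response more than 3 SD above or below the average of its plate-row segment, actives on both sides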;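 also: Alexa488 bead fluorescence after subtracting the streptavidin-only scavenger bead signal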
Target sequence (Q99759 whole entry, looked up, the tested form may be a part): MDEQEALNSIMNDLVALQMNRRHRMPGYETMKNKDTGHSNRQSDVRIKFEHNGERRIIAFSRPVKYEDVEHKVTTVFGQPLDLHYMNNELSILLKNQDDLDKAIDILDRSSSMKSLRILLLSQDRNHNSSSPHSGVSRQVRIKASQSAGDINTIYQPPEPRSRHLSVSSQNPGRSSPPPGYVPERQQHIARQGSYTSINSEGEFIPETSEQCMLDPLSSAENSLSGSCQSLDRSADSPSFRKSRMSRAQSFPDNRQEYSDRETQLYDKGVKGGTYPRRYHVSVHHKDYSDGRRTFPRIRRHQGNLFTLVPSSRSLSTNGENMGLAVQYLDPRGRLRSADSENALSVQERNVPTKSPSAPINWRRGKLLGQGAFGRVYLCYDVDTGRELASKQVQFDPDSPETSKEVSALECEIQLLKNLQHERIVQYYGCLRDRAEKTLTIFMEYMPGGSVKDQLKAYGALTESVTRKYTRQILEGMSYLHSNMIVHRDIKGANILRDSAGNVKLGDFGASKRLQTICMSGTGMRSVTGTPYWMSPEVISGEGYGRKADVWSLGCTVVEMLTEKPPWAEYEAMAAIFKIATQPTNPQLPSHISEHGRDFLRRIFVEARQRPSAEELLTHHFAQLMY
MEKK2 mut-MEK5 – signal of MEK5 binding to mutant human MEKK2 PB1 domain | percent response, % at 10 µM | bead flow cytometry, Alexa488-MEK5 binding to MEKK2 mutant | hit rate 0.35% among 290,000; in the data active = percent response above about 24%, passing the limit was not always enough
FID counter – displaces DNA intercalator in HCV helicase counter-screen | DNA fluorescent intercalator displacement, fluorescence | AID 1845 | hit rate 0.17% among 290,000 | inhibition, % at 7.9 µM; in the data active = inhibition above about 37%;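 also: higher means more ethidium bromide displaced from hairpin DNA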
MEKK2wt confirm – raises or lowers MEK5 binding to wildtype human MEKK2, retest; hit rate 2.4% among 5,900; shares compounds with MEKK3 PB1 HTS; binding response (% of control), % at 10 µM; bead flow cytometry, Alexa488-MEK5 binding to MEKK2 WT; actives lie on both sides; in the data active = binding response below about 16% or above about 210%; inactive = in between
MEKK2mut confirm – signal of MEK5 binding to mutant human MEKK2, retest. AID 1893. percent response, % at 10 µM. bead flow cytometry, Alexa488-MEK5 binding to MEKK2 mutant. hit rate 2% among 5,900. shares compounds with MEKK3 PB1 HTS; in the data active = percent response mostly above about 71%, no sharp cut-off; inactive = mostly below about 38%;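 also: higher means compound restores mutant binding toward wildtype level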
MEKK3 confirm – MEKK3-MEK5 PB1 inhibition, single concentration confirmation. shares compounds with MEKK3 PB1 HTS. bead flow cytometry, Alexa488-MEK5 binding to MEKK3; hits give low values. binding response (% of control), % at 10 µM. hit rate 1.8% among 5,900. AID 1894;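 active = binding response below 72% of control, or above a set upper limit, though filed actives all read lower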;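 also: lower values mean stronger disruption of MEK5 binding to MEKK3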
Large screens that a line does not name were inactive (follow-up assays come after a bar, where shown); [ ] = another dose, or the depositor's remark. Hits are enriched below; roughly 4.1% of the tested compounds scored in any of these assays.

O=C(Cn1cc2c(n1)CCCC2)NCCCN1CCCC1	MEKK2wt PB1 HTS 134 | MEKK2wt confirm inactive | MEKK2mut confirm inactive | MEKK3 confirm inactive
O[C@@H](c1cc(C(F)(F)F)nc2c(C(F)(F)F)cccc12)[C@H]1CCCCN1	none (no result: NS3 helicase inh, MEKK2wt PB1 HTS, MEKK3 PB1 HTS, MEKK2 mut-MEK5, FID counter)
O=[N+]([O-])c1ccc(N2CCC(O)CC2)nc1	none
O=C(Nc1ccccc1C(=O)N1CCOCC1)C1CCCO1 (stereo unspecified)	MEKK2wt PB1 HTS -1.0[inhibitor], MEKK3 PB1 HTS 1.0[inhibitor] | MEKK2wt confirm inactive | MEKK2mut confirm inactive | MEKK3 confirm inactive
COc1ccc(N(CC(O)Cn2c3ccccc3c3ccccc32)S(=O)(=O)c2ccccc2)cc1 (stereo unspecified)	none
Cc1ccccc1-n1c(CSC(=N)N)nc2ccccc2c1=O	none
C#CCOCCOCCOCCNc1nc(N2CCN(C(=O)[C@H](Cc3ccc(O)cc3)n3cc([C@@H](N)C(C)CC)nn3)CC2)nc(N2CCN(C(=O)[C@H](Cc3cc4ccccc4[nH]3)n3cc([C@@H](N)CC(C)C)nn3)CC2)n1 (stereo partly specified)	MEKK2wt PB1 HTS 224, MEKK2 mut-MEK5 73, FID counter 60 | MEKK2wt confirm 231 | MEKK2mut confirm 117 | MEKK3 confirm inactive
CCOC(=O)c1cc(CC)sc1/N=C/C1=C(O)CC(C)(C)CC1=O	MEKK3 PB1 HTS 136 | MEKK2wt confirm inactive | MEKK2mut confirm inactive | MEKK3 confirm inactive
CC(C)c1cc(C(=O)NCCc2ccccc2)no1	none
[O-][n+]1c2c(nc3c1-c1ccccc1C3O)CCCC2 (stereo unspecified)	none
O=C(O)c1cccc(S(=O)(=O)Nc2ccc3c(c2)CCC3)c1	none
O=C(CN1C(=O)/C(=C/c2cccc(Br)c2)SC1=S)N1CCCC1	MEKK3 PB1 HTS 153.0 | MEKK2wt confirm inactive | MEKK2mut confirm inactive | MEKK3 confirm inactive
NS(=O)(=O)c1ccc(NC(=O)COC(=O)C2CCCCC2)cc1	none
CCN(CC)Cc1c(O)ccc2c(=O)c(-c3ccccc3Cl)coc12	MEKK2 mut-MEK5 25.0 | MEKK2wt confirm inactive | MEKK2mut confirm inactive | MEKK3 confirm inactive
CN(c1ccccc1)S(=O)(=O)c1cccc(C(=O)Nc2nn[nH]n2)c1	none
COC(=O)c1cc(Br)ccc1OC(=O)c1cccnc1	MEKK2wt PB1 HTS 0.0[inhibitor], MEKK3 PB1 HTS 0.0[inhibitor] | MEKK2wt confirm inactive | MEKK2mut confirm inactive | MEKK3 confirm inactive
OC(COc1cccc2ccccc12)CN1CCN(c2ccccc2)CC1 (stereo unspecified)	none
O=CN1CCCN(Cc2nc(Cc3ccccc3F)no2)CC1	none
Oc1ccc(Cl)cc1-c1cc(-c2ccco2)[nH]n1	MEKK3 PB1 HTS 78[inhibitor] | MEKK2wt confirm inactive | MEKK2mut confirm inactive | MEKK3 confirm inactive
CCCn1cc(C(=O)N(C)C2CCCN(Cc3ccccc3F)C2)c(C)n1 (stereo unspecified)	none
Cc1cccc(CS(=O)(=O)Cc2ccc(C(=O)NC3CCCCCC3)o2)c1	none
O=C(c1cccc([N+](=O)[O-])c1)N1CCCC(C(=O)N2CCc3ccccc3C2)C1 (stereo unspecified)	none
CC(NC(=O)Cc1ccc(S(=O)(=O)N2CCOCC2)s1)c1ccc(Cl)c(Cl)c1 (stereo unspecified)	none (no result: NS3 helicase inh, MEKK2wt PB1 HTS, MEKK3 PB1 HTS, MEKK2 mut-MEK5, FID counter)
COCc1cc(C)n(CC(=O)Nc2ccccc2C(=O)OC)c(=O)c1C#N	MEKK2wt PB1 HTS 2.0[inhibitor], MEKK3 PB1 HTS 2.0[inhibitor] | MEKK2wt confirm inactive | MEKK2mut confirm inactive | MEKK3 confirm inactive
